34 compounds from ChEMBL document CHEMBL1129741, “Synthesis and hypolipidemic activities of novel 2-[4-[diethoxyphosphoryl)methyl]phenyl]quinazolines and 4(3H)-quinazolinones” (J Med Chem, 1996) can be followed below.

As usually defined, the logP is a log measure of how a compound divides between an organic and an aqueous phase. Read a low logP as a more hydrophilic compound.

Series [1] concerns Rattus norvegicus. Put plainly: Effect on change in plasma triglycerides (TG) in triton-induced hyperlipidemic rats after peroral administration of 100 mg/kg. The following applies: route oral. In kind it is functional.
Series [2] concerns Rattus norvegicus. Put plainly: Effect on change in total cholesterol (TC) in triton-induced hyperlipidemic rats after peroral administration of 100 mg/kg. As to conditions: route oral. It counts as functional.
Series [3] can be described thus: Partition coefficient (logP) (HPLC). The following applies: octanol/water. In kind it is physicochemical. The gist of the method: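 Apparent log P* was estimated from reverse-phase HPLC retention time against methyl, ethyl, n-propyl, n-butyl and n-hexyl benzoate standards. Column was C18 at 40 °C with mobile phase CH3OH/0.05 M […] pH 7.4 at 1.0 mL/min, and detection was UV at 230 nm.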

In series [4] the test system is Rattus norvegicus. Put plainly: Effect on change in plasma triglycerides (TG) in triton-induced hyperlipidemic rats after po administration of 10 mg/kg. In kind it is functional.
Series [5] relates to Rattus norvegicus. Put plainly: Effect on change in total cholesterol (TC) in triton-induced hyperlipidemic rats after po administration of 10 mg/kg. In kind it is functional.

Some results are limits rather than exact numbers.

Turning to `CCOP(=O)(Cc1ccc(-c2nc3ccc(Br)cc3c(=O)n2CC)cc1)OCC`, the Change in series [1] was below -42%; in series [2] it was below -29%.
`CC(C)OP(=O)(Cc1ccc(-c2nc3ccc(Br)cc3c(=O)n2C)cc1)OC(C)C`: in series [3], the logP stood at 4.88. The Change in series [1] is on record as below -37%; in series [2] it was -11%.
Consider `CCOP(=O)(Cc1ccc(-c2nc3ccc(Br)cc3c(=O)n2CC(=O)O)cc1)OCC`, for which the Change in series [1] worked out at 13%; in series [2], 5%.
On to `CCOP(=O)(Cc1ccc(-c2nc(OC)c3cc(OC)c(OC)cc3n2)cc1)OCC`, for which, in series [3], the logP was found to be 4.51. Moreover, the Change in series [1] was below -86%; in series [2], below -60%.
The like results for `CCOP(=O)(Cc1ccc(-c2nc(O)c3c(F)cccc3n2)cc1)OCC` were, in that order, 3.13, -8% and -8%.
In the case of `CCOP(=O)(Cc1ccc(-c2nc(OCc3ccc(Br)cc3F)c3cc(Br)ccc3n2)cc1)OCC`, the Change in series [1] is reported as -4%; in series [2], below -12%.
Turning to `CCOP(=O)(Cc1ccc(-c2nc3cc(OC)c(OC)cc3c(=O)n2Cc2ccccc2)cc1)OCC`, in series [3], the logP was found to be 4.49. Moreover, the Change is below -30% in series [4], below -85% in series [1], below -15% in series [5] and below -60% in series [2].
Compound `CCOP(=O)(Cc1ccc(-c2nc(O)c3ccccc3n2)cc1)OCC` showed a logP in series [3] of 2.55.
In series [3], `COc1nc(-c2ccc(CP(=O)(OC)OC)cc2)nc2ccc(Br)cc12` came in with a logP of 5.61. For the same compound, the Change in series [1] and in series [2] was -9% each time.
For `COc1cc2nc(-c3ccc(CP(=O)(OC)OC)cc3)nc(O)c2cc1OC`, the logP in series [3] is 2.6. The Change is on record as -11% in series [1] and -18% in series [2].
In the case of `CCOP(=O)(Cc1ccc(-c2nc(OC)c3c(F)cccc3n2)cc1)OCC`, in series [3], the logP was found to be 5.13. Besides, the Change in series [1] is -28%; in series [2], -25%.
In the case of `CCOP(=O)(Cc1ccc(-c2nc3cccc(F)c3c(=O)n2C)cc1)OCC`, in series [3], the logP was 3.18. Besides, the Change in series [1] is recorded as -12%; in series [2], below -15%.
Take `C=CCn1c(-c2ccc(CP(=O)(OCC)OCC)cc2)nc2cc(OC)c(OC)cc2c1=O`: the Change in series [4] is on record as below -61%; in series [5], below -41%.
As to `C=CCOc1nc(-c2ccc(CP(=O)(OCC)OCC)cc2)nc2cc(OC)c(OC)cc12`, the Change in series [1] is recorded as below -71%; in series [2] it was below -35%.
In the case of `COc1cc2nc(-c3ccc(CP(=O)(OC)OC)cc3)nc(OC)c2cc1OC`, the logP in series [3] is 3.75. Further, the Change is given as below -52% in series [1] and below -48% in series [2].
With `CCOP(=O)(Cc1ccc(-c2nc3ccc(Br)cc3c(=O)n2Cc2ccc(Br)cc2F)cc1)OCC`, the Change in series [1] is -16%; in series [2] it was -1%.
Turning to `CCOP(=O)(Cc1ccc(-c2nc(OCc3ccccc3)c3cc(OC)c(OC)cc3n2)cc1)OCC`, the Change in series [1] is given as below -40%; in series [2] it was below -21%.
For `C=CCOc1nc(-c2ccc(CP(=O)(OCC)OCC)cc2)nc2ccc(Br)cc12` the same measures were -18% and -2%.
For the compound `CCOP(=O)(Cc1ccc(-c2nc(Oc3ccccc3)c3cc(Br)ccc3n2)cc1)OCC`, the logP in series [3] stood at 7.67. Besides, the Change is below 16% in series [1] and 4% in series [2].
`CCOP(=O)(Cc1ccc(-c2nc3ccccc3c(=O)n2C)cc1)OCC` came in with a logP in series [3] of 3.29. For the same compound, the Change in series [1] is below 31%; in series [2] it was 38%.
For `COc1cc2nc(-c3ccc(CP(=O)(OC(C)C)OC(C)C)cc3)nc(OC)c2cc1OC`, the logP in series [3] was 5.53. Further, the figures for the Change in series [1] and in series [2] were below -81% and below -60%, respectively.
`COc1cc2nc(-c3ccc(CP(=O)(OC(C)C)OC(C)C)cc3)n(C)c(=O)c2cc1OC` returned a logP in series [3] of 4.2. In addition, the Change is recorded as -8% in series [4], below -81% in series [1], -4% in series [5] and below -58% in series [2].
For `CCOc1nc(-c2ccc(CP(=O)(OCC)OCC)cc2)nc2ccc(Br)cc12`, the logP in series [3] was 7.01. Also, the Change in series [1] is reported as below -29%; in series [2], -14%.
For `CCOP(=O)(Cc1ccc(-c2nc(OC)c3ccccc3n2)cc1)OCC`, in series [3], the logP turned out to be 5.26. The figures for the Change in series [1] and in series [2] were -5% and 56%, respectively.
For the compound `CCOP(=O)(Cc1ccc(-c2nc(OC)c3cc(Br)ccc3n2)cc1)OCC`, the logP in series [3] was determined as 6.37. The Change was found to be 2% in series [1] and 1% in series [2].
As to `CCOP(=O)(Cc1ccc(-c2nc3cc(OC)c(OC)cc3c(=O)n2C)cc1)OCC`, the logP in series [3] is 3.41. Moreover, the Change is -21% in series [4], below -86% in series [1], -11% in series [5] and below -51% in series [2].
For `COc1cc2nc(-c3ccc(CP(=O)(OC(C)C)OC(C)C)cc3)nc(O)c2cc1OC`, the logP in series [3] worked out at 4.38. The Change in series [1] is on record as -32%; in series [2] it was below -35%.
Compound `CCOP(=O)(Cc1ccc(-c2nc(O)c3cc(OC)c(OC)cc3n2)cc1)OCC` came in with a logP in series [3] of 3.36. Besides, the Change is -37% in series [1] and below -22% in series [2].
For `CCOP(=O)(Cc1ccc(-c2nc3ccc(Br)cc3c(=O)n2Cc2ccccc2)cc1)OCC` the same measures were 5.17, below -54% and below -34%.
For `COc1cc2nc(-c3ccc(CP(=O)(OC)OC)cc3)n(C)c(=O)c2cc1OC` the same measures were 2.65, below -41% and below -27%.
Turning to `CCOP(=O)(Cc1ccc(-c2nc(OCC(=O)O)c3cc(Br)ccc3n2)cc1)OCC`, the Change in series [1] is recorded as -2%; in series [2], -14%.
`CCOP(=O)(Cc1ccc(-c2nc3ccc(Br)cc3c(=O)n2C)cc1)OCC` registered a logP in series [3] of 4.09. The Change was below -35% in series [1] and below -16% in series [2].
`C=CCn1c(-c2ccc(CP(=O)(OCC)OCC)cc2)nc2ccc(Br)cc2c1=O`: the Change in series [1] is given as below -43%; in series [2], below -25%.
The compound `CCOP(=O)(Cc1ccc(C(=O)Nc2ccc(Br)cc2C#N)cc1)OCC` [IBROLIPIM] displayed a logP in series [3] of 3.21. Also, the Change in series [4] is -54%; in series [1], below -85%; in series [5], -27%; in series [2], below -69%.
